Data from the EternaBench riboswitch data.

Key:
MS2 coat protein [1] = assay: apparent Kd, MS2 coat protein; higher = weaker binding; RNA-MaP array
Summary of the method: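 RNA designs were transcribed from sequenced DNA templates on an Illumina sequencing chip and then incubated at room temperature with fluorescently labeled MS2 coat protein at 1.5 nM to 3 μM, with or without input ligand, in Tris-HCl pH 7.5 buffer containing KCl, MgCl2, BSA, DTT, tRNA and Tween20. Incubation lasted 0.8–1.5 h at the lowest protein concentrations and 10–20 min at the highest. Apparent Kd is the median of binding-curve fits made for each cluster. Designs measured on fewer than 10 clusters were excluded.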

MS2 coat protein [2] = assay: apparent Kd, MS2 coat protein; higher = weaker binding; RNA-MaP array; FMN 200 µM where present
Summary of the method: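 SNAP-549-labelled MS2 coat protein, doubled from 0.7 or 1.5 nM to 3 µM, was titrated over designs transcribed by stalled E. coli RNA polymerase on Illumina sequencing-chip clusters. Titrations were run without and then with constant ligand in 100 mM Tris-HCl pH 7.5, 80 mM KCl, 4 mM MgCl2, BSA, DTT, yeast tRNA and Tween-20. The apparent Kd is the median of filtered per-cluster fits to green signal normalised to red-channel RNA signal and control-cluster median Fmax.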

[3] = designed as: OFF switch for flavin mononucleotide, no ligand
[4] = ligand present: flavin mononucleotide, designed as: OFF switch for flavin mononucleotide
[5] = designed as: ON switch for flavin mononucleotide, no ligand
[6] = ligand present: flavin mononucleotide, designed as: ON switch for flavin mononucleotide

GAGGCACGGUCGGCCGCCACUACAGCAGUGGUCCGCCAAGCGAGGUACAUGAGGAUCACCCAUGUUAGGACCGGGACCUGUUUUU
apparent Kd (MS2 coat protein [1]; designed as: OFF switch for tryptophan, no ligand): 24.6 nM | apparent Kd (MS2 coat protein [1]; ligand present: tryptophan, designed as: OFF switch for tryptophan): 73.7 nM

AUGAACAACCAGAAGGCAACGUUGGCCCAAGUUUGAGGAUAUGGACGUGGAAGUUCGCACAUGAGGAUCACCCAUGUAGAUCAG
apparent Kd (MS2 coat protein [1]; [3]): 14 nM | apparent Kd (MS2 coat protein [1]; [4]): 12.8 nM

UUUAUACAUGAGGAUCACCCAUGUGAGGAUAUAAAGGCGGACACUGCUGUCGAUCGCUUUAGAAGGCACUGGAU
apparent Kd (MS2 coat protein [1]; [3]): 15.8 nM | apparent Kd (MS2 coat protein [1]; [4]): 20 nM

AUGUUAAGACAGGAUAUCCAAGCUCUAGCGUCAGGAGAAGGGUCAACAUGAGGAUCACCCAUGUGUAGUCUUCG
apparent Kd (MS2 coat protein [1]; [3]): 7.48 nM | apparent Kd (MS2 coat protein [1]; [4]): 15.2 nM

ACAUGAGGAUCACCCAUGUUUGGGCAAAGAUUGAUUGACACGAGAAGGGCCCGCGUACGUCGUAGGCAGGAUAUCGAGUACCGG
apparent Kd (MS2 coat protein [1]; [3]): 32.2 nM | apparent Kd (MS2 coat protein [1]; [4]): 31.1 nM

ACGUGGGUAACCAAGGAUAUAUUUACACCCACAUGAGGAUCACCCAUGUUCUUGCAGGCAUAUAAAUAGAAGGUGGAAACGCAGUG
apparent Kd (MS2 coat protein [1]; [5]): 379 nM | apparent Kd (MS2 coat protein [1]; [6]): 129 nM

GCUACCACCGCAGGAUAUAAUCGGACACUCGUAGCGUUGCGAACAUGAGGAUCACCCAUGUCUAUUUAGAAGGGCGCAUGGGAU
apparent Kd (MS2 coat protein [1]; [5]): 78.8 nM | apparent Kd (MS2 coat protein [1]; [6]): 42.6 nM

AAACUACGACAUGAGGAUCACCCAUGUACUCCGCUAACUACACAGGAUAUAGUGAGGCCAGAGCUCUAGAAGGGUGUUAAUACG
apparent Kd (MS2 coat protein [1]; [5]): 40.3 nM | apparent Kd (MS2 coat protein [1]; [6]): 28.2 nM

AUCUUAGGUGAGAAGGUGGACACAUGAGGAUCACCCAUGUUGAUGGUCUUGUAGCGUUUGCAAGCCAAGGAUAUCAUCUACGGC
apparent Kd (MS2 coat protein [1]; [5]): 27.4 nM | apparent Kd (MS2 coat protein [1]; [6]): 19.8 nM

CCACAGUAUAAAGGAUAUGCGGCCACGGCAACAGCAGAAGGUUAUGCCACUGUACAUGAGGAUCACCCAUGUCCAACUUUCCCU
apparent Kd (MS2 coat protein [1]; [5]): 23.8 nM | apparent Kd (MS2 coat protein [1]; [6]): 11.9 nM

AGACCGGCUCAGGAUAUGUACAGGACAUACUCAACAGAAGGGAGUACAUGAGGAUCACCCAUGUCUGGGUAGAU
apparent Kd (MS2 coat protein [1]; [3]): 488 nM | apparent Kd (MS2 coat protein [1]; [4]): 371 nM

UCGUUUAUACAAGGAUAUCAAUUAUAGCUAAAUUCAACAUGAGGAUCACCCAUGUAACUAUGGAGUGAGAAGGUGUAAUGACUU
apparent Kd (MS2 coat protein [2]; [5]): 514 nM | apparent Kd (MS2 coat protein [2]; [6]): 302 nM

UUAGCAUACCGAGGAUAUUCAUAUAAUAAAUAAACAUGAGGAUCACCCAUGUGGCGAAAGCCUAGGGAGAAGGCGGAAUGCUAU
apparent Kd (MS2 coat protein [2]; [5]): 197 nM | apparent Kd (MS2 coat protein [2]; [6]): 24.6 nM

AGUUGGCGAGGAUAUACAUGAGGAUCACCCAUGUGAGAGAAUAAAGUGAGGAAGAAAAGUAGAAGGCGCUGACA
apparent Kd (MS2 coat protein [2]; [3]): 47.8 nM | apparent Kd (MS2 coat protein [2]; [4]): 154 nM

UCAGGCUUCGAGAAGGACAUGAGGAUCACCCAUGUGCGUGUGAAGCAGCCGUGAGGCUGCAUCAUGUAGGAUAUCGGAGUCUGG
apparent Kd (MS2 coat protein [2]; [3]): 74 nM | apparent Kd (MS2 coat protein [2]; [4]): 583 nM

UAAUUGUGAGGAUAUUCGUAGUUCUCGGAGACGAGAAUUACGGAGAAGGCACAUGAGGAUCACCCAUGUUCCUU
apparent Kd (MS2 coat protein [2]; [3]): 18.3 nM | apparent Kd (MS2 coat protein [2]; [4]): 96.1 nM

ACGUUAAAAGGAUAUACAUGAGGAUCACCCAUGUUGUUCGAACCGGUAAACCCUCUAUGUAGAAGGUUUGGCGC
apparent Kd (MS2 coat protein [2]; [3]): 16 nM | apparent Kd (MS2 coat protein [2]; [4]): 17.9 nM

GAUCAUGCAGGAUAUACAUUAACCAUGAAAACAUGGUUGUAACAUGAGGAUCACCCAUGUAGAAGGGCAUGAUC
apparent Kd (MS2 coat protein [2]; [3]): 14.2 nM | apparent Kd (MS2 coat protein [2]; [4]): 21.3 nM

UUGAGGUGUCAAGGAUAUGCUACCGUUUCGGUAGCAGAAGGUGAUCACAUGAGGAUCACCCAUGUAUGCAUGCGUGAGCGUGCU
apparent Kd (MS2 coat protein [2]; [5]): 45.6 nM | apparent Kd (MS2 coat protein [2]; [6]): 285 nM

CCUCCACAUUAGGAUAUCGUCACAGAAAUGUGACGAGAAGGAAUGACAUGAGGAUCACCCAUGUUAUCGUGAUG
apparent Kd (MS2 coat protein [2]; [3]): 21.2 nM | apparent Kd (MS2 coat protein [2]; [4]): 54.9 nM

ACUAUACGAGGAUAUGCUGUCAGUACUCAGAGGUUAGUGUGACAUGAGGAUCACCCAUGUAGAAGGCGUUUACU
apparent Kd (MS2 coat protein [2]; [3]): 40.8 nM | apparent Kd (MS2 coat protein [2]; [4]): 34 nM

UUUUUGUCAGAGGAUAUCAUAGUCAGUUUUAAGUGAGAAGGUUGAACAUGAGGAUCACCCAUGUGACCUUGGUG
apparent Kd (MS2 coat protein [2]; [3]): 23.6 nM | apparent Kd (MS2 coat protein [2]; [4]): 21.6 nM

AGCUACGUUUCGUAGCAGUGUCAUCGAGAAGGCUCAUUAACAUGAGGAUCACCCAUGUAUUCAUGGGAGGAUAUCGAUGAUACA
apparent Kd (MS2 coat protein [2]; [5]): 131 nM | apparent Kd (MS2 coat protein [2]; [6]): 9.22 nM

AUCAGCUCGUCAGGAUAUACGUCACUGCGUCAGCAGUGUGGUAAUAUCACAUGAGGAUCACCCAUGUAGAAGGGACGAGCUGAU
apparent Kd (MS2 coat protein [2]; [3]): 5.27 nM | apparent Kd (MS2 coat protein [2]; [4]): 6.28 nM

UGUCGGAGCAGAGGAUAUAACAUGAGGAUCACCCAUGUAUGAACCAAUAGCUGGAAACAGCAAUGUAAGAAGGCUGCUCCGACA
apparent Kd (MS2 coat protein [2]; [3]): 5.8 nM | apparent Kd (MS2 coat protein [2]; [4]): 6.69 nM

GGAUGACAAAGUCAUCCUAAACGAACAUGAGGAUCACCCAUGUAGGAUAUGCUACUCAAAGAGUAGCAGAAGGACAUGUGCCUU
apparent Kd (MS2 coat protein [2]; [3]): 37.3 nM | apparent Kd (MS2 coat protein [2]; [4]): 260 nM
